Active and inactive are the calls of the source. The rule behind the calls is not given here.
What was measured:
PC-3 [1] = test: Induction of beta tubulin stabilization in human PC3 cells at 10 nM after 24 hrs by DAPI-staining based immunofluorescence assay; assay type: cell-based
Summary of the method: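 PC3 cells were treated for 24 hours with the test agent at 1, 10 or 100 nM, or with 10 nM docetaxel or vinblastine as stabilizing and destabilizing references. Cells were immunostained for beta-tubulin (green) with DAPI nuclear counterstain (blue) and the microtubule staining pattern imaged.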

LLC-PK1 [2] = test: Resistance factor, ratio of GI50 for pig LLC-PK1 cells expressing MDR1 to GI50 for pig LLC-PK1 cells; design: species or system Sus scrofa
Summary of the method: (§1)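 Porcine epithelial L-MDR1 (P-gp expressing) cells and their non-expressing parent line were exposed to compound for 72 h. Viability was read with AlamarBlue dye and GI50 derived. P-gp expression was verified by Western blot with β-actin as loading control. The resistance ratio compares GI50 in MDR1 versus parent cells.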

LLC-PK1 [3] = test: Growth inhibition of pig LLC-PK1 cells expressing MDR1 by Alamar Blue assay; assay type: functional; conditions: Sus scrofa; summary of the method: as §1
[4] = Growth inhibition of pig LLC-PK1 cells by Alamar Blue assay; assay type: cell-based, Sus scrofa
Summary of the method: (§2)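 Cell viability was read with AlamarBlue dye in 96-well format and GI50 values derived, to assess P-gp effects. Cells were P-gp-expressing NCI/ADR-Res ovarian cancer cells and L-MDR1 porcine epithelial cells, each with its non-expressing parent line. P-gp expression was confirmed by Western blot with β-actin as loading control. Resistance is the GI50 in the P-gp line over the GI50 in the parent line.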

OVCAR-8 = test: Resistance factor, ratio of GI50 for P-gp expressing NCI-ADR-RES cells to GI50 for human OVCAR8 cells; assay type: functional; summary of the method: as §2
[5] = Growth inhibition of P-gp expressing human NCI-ADR-RES cells by Alamar Blue assay; assay type: functional
Summary of the method: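 72-h cytotoxicity in 96-well plates with AlamarBlue viability dye, giving GI50. Line 1 uses docetaxel-resistant PC3 prostate cells (PC3-DR), and line 2 uses NCI/ADR-Res ovarian cells. P-gp expression in both was confirmed by Western blot, with β-actin as the loading control.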

[6] = Growth inhibition of human OVCAR8 cells by Alamar Blue assay; assay type: functional; conditions: OVCAR-8; summary of the method: as §2
PC-3 [7] = test: Resistance factor, ratio of GI50 for P-gp expressing docetaxel-resistant human PC3 cells to GI50 for human PC3 cells; assay type: functional
Summary of the method: (§3)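 PC3 prostate cancer cells and docetaxel-resistant PC3-DR cells were exposed to drug for 72 hours in 96-well format. Viability was read with AlamarBlue dye and GI50 derived. Resistance is the GI50 in PC3-DR over the GI50 in parental PC3.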

PC-3 [8] = test: Growth inhibition of human PC3 cells after 72 hrs by Alamar Blue assay; assay type: functional; conditions: PC-3, 72 h; summary of the method: as §3
PC-3 [9] = test: cells; conditions: Homo sapiens, PC-3, 72 h
[10] = Growth inhibition of human OVCAR8 cells; assay type: functional; conditions: OVCAR-8
Summary of the method: (§4)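 NCI 60-human-cancer-cell-line panel, five-dose screen after a preliminary screen. GI50 is the molar concentration giving 50% growth inhibition.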

[11] = Growth inhibition of human OVCAR4 cells; assay type: functional; conditions: OVCAR-4; summary of the method: as §4
IGROV-1 = test: Growth inhibition of human IGROV1 cells; assay type: functional; summary of the method: as §4
[12] = Growth inhibition of human OVCAR3 cells; assay type: functional; conditions: OVCAR-3; summary of the method: as §4
[13] = Growth inhibition of human UACC257 cells; assay type: functional; conditions: UACC-257
Summary of the method: (§5)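 NCI 60-cell-line panel, five-dose screen; GI50 is the molar concentration giving 50% growth inhibition.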

[14] = Growth inhibition of human UACC62 cells; assay type: functional; conditions: UACC-62; summary of the method: as §5
SK-MEL-5 = test: Growth inhibition of human SK-MEL-5 cells; assay type: functional; summary of the method: as §4
SK-MEL-2 = test: Growth inhibition of human SK-MEL-2 cells; assay type: functional; summary of the method: as §4
SK-MEL-28 = test: Growth inhibition of human SK-MEL-28 cells; assay type: functional; summary of the method: as §4
M14 = test: Growth inhibition of human M14 cells; assay type: functional; summary of the method: as §4
MDA-MB-435 = test: Growth inhibition of human MDA-MB-435 cells; assay type: functional; summary of the method: as §4
Malme-3M = test: Growth inhibition of human MALME-3M cells; assay type: functional; summary of the method: as §4
U-251 = test: Growth inhibition of human U251 cells; assay type: functional; summary of the method: as §5
[15] = Growth inhibition of human LOXIMVI cells; assay type: functional; conditions: LOX IMVI; summary of the method: as §4
SNB-75 = test: Growth inhibition of human SNB75 cells; assay type: functional; summary of the method: as §5
SNB-19 = test: Growth inhibition of human SNB19 cells; assay type: functional; summary of the method: as §5
[16] = Growth inhibition of human SF539 cells; assay type: functional; conditions: SF-539; summary of the method: as §4
SW-620 = test: Growth inhibition of human SW620 cells; assay type: functional; summary of the method: as §5
SF-268 = test: Growth inhibition of human SF268 cells; assay type: functional; summary of the method: as §4
HT-29 = test: Growth inhibition of human HT-29 cells; assay type: functional; summary of the method: as §4
KM12 = test: Growth inhibition of human KM12 cells; assay type: functional; summary of the method: as §4
[17] = Growth inhibition of human HCT15 cells; assay type: functional; conditions: HCT-15; summary of the method: as §4
[18] = Growth inhibition of human HCC2998 cells; assay type: functional; conditions: HCC 2998; summary of the method: as §4
HCT-116 = test: Growth inhibition of human HCT116 cells; assay type: functional; summary of the method: as §4
COLO 205 = test: Growth inhibition of human COLO205 cells; assay type: functional; summary of the method: as §4
NCI-H460 = test: Growth inhibition of human NCI-H460 cells; assay type: functional; summary of the method: as §4
NCI-H322M = test: Growth inhibition of human NCI-H322M cells; assay type: functional; summary of the method: as §4
NCI-H226 = test: Growth inhibition of human NCI-H226 cells; assay type: functional; summary of the method: as §4
NCI-H23 = test: Growth inhibition of human NCI-H23 cells; assay type: functional; summary of the method: as §4
[19] = Growth inhibition of human HOP92 cells; assay type: functional; conditions: HOP-92; summary of the method: as §4
HOP-62 = test: Growth inhibition of human HOP62 cells; assay type: functional; summary of the method: as §4
SR = test: Growth inhibition of human SR cells; assay type: functional; summary of the method: as §5
A549 = test: Growth inhibition of human A549 cells; assay type: functional; summary of the method: as §4
RPMI-8226 = test: Growth inhibition of human RPMI8226 cells; assay type: functional; summary of the method: as §4
K562 = test: Growth inhibition of human K562 cells; assay type: functional; summary of the method: as §4
[20] = Growth inhibition of human MOLT4 cells; assay type: functional; conditions: MOLT-4; summary of the method: as §4
HL-60(TB) = test: Growth inhibition of human HL-60(TB) cells; assay type: functional; summary of the method: as §4
CCRF-CEM = test: Growth inhibition of human CCRF-CEM cells; assay type: functional; summary of the method: as §4
MDA-MB-468 = test: Growth inhibition of human MDA-MB-468 cells; assay type: functional; summary of the method: as §4
T47D = test: Growth inhibition of human T47D cells; assay type: functional; summary of the method: as §5
[21] = Growth inhibition of human Hs578T cells; assay type: functional; conditions: Hs-578T; summary of the method: as §4
[22] = Growth inhibition of human BT549 cells; assay type: functional; conditions: BT-549; summary of the method: as §4
MDA-MB-231 = test: Growth inhibition of human MDA-MB-231 cells; assay type: functional; summary of the method: as §4
DU-145 = test: Growth inhibition of human DU145 cells; assay type: functional; summary of the method: as §4
MCF7 = test: Growth inhibition of human MCF7 cells; assay type: functional; summary of the method: as §4
[23] = Growth inhibition of human UO31 cells; assay type: functional; conditions: UO-31; summary of the method: as §5
PC-3 [24] = test: Growth inhibition of human PC3 cells; assay type: functional; summary of the method: as §4
TK-10 = test: Growth inhibition of human TK10 cells; assay type: functional; summary of the method: as §5
[25] = Growth inhibition of human RXF393 cells; assay type: functional; conditions: RXF 393; summary of the method: as §4
SN12C = test: Growth inhibition of human SN12C cells; assay type: functional; summary of the method: as §5
ACHN = test: Growth inhibition of human ACHN cells; assay type: functional; summary of the method: as §4
CAKI-1 = test: Growth inhibition of human Caki1 cells; assay type: functional; summary of the method: as §4
A498 = test: Growth inhibition of human A498 cells; assay type: functional; summary of the method: as §4
SK-OV-3 = test: Growth inhibition of human SKOV3 cells; assay type: functional; summary of the method: as §5
786-0 = test: Growth inhibition of human 786-0 cells; assay type: functional; summary of the method: as §4
[26] = Growth inhibition of human NCI-ADR-RES cells; assay type: functional; summary of the method: as §4
[27] = Growth inhibition of human OVCAR5 cells; assay type: functional; conditions: OVCAR-5; summary of the method: as §4

With `CC(=O)O[C@@]12CO[C@@H]1C[C@H](O)[C@@]1(C)C(=O)[C@H](O)C3=C(C)[C@@H](OC(=O)[C@H](O)[C@@H](NC(=O)OC(C)(C)C)c4ccccc4)C[C@@](O)([C@@H](OC(=O)c4ccccc4)[C@H]21)C3(C)C.O.O.O` [DOCETAXEL] the Activity (PC-3 [1]) was “Active”, the RatioGI50 (LLC-PK1 [2]) was 627 and the GI50 (LLC-PK1 [3]) was 107 nM. It also gave a GI50 [4] of 0.17 nM, a RatioGI50 (OVCAR-8) of 392 and a GI50 [5] of 196 nM. For the same compound, the GI50 [6] was 0.5 nM, the RatioGI50 (PC-3 [7]) was 22 and the GI50 (PC-3 [8]) was 2.5 nM. The GI50 (PC-3 [9]) was 54 nM.

With `COc1cc(/C(C#N)=C\c2cc3ccccc3s2)cc(OC)c1OC` the GI50 [10] was under 10 nM, the GI50 [11] was under 10 nM and the GI50 (IGROV-1) was under 10 nM. The GI50 [12] was under 10 nM, the GI50 [13] was over 100 nM and the GI50 [14] was under 10 nM. The GI50 (SK-MEL-5) was under 10 nM, the GI50 (SK-MEL-2) was under 10 nM and the GI50 (SK-MEL-28) was under 10 nM. For the same compound, the GI50 (M14) was under 10 nM, the GI50 (MDA-MB-435) was under 10 nM and the GI50 (Malme-3M) was under 10 nM. The GI50 (U-251) was under 10 nM, the GI50 [15] was under 10 nM and the GI50 (SNB-75) was under 10 nM. It also gave a GI50 (SNB-19) of 39.1 nM, a GI50 [16] of under 10 nM and a GI50 (SW-620) of under 10 nM. For the same compound, the GI50 (SF-268) was under 10 nM, the GI50 (HT-29) was under 10 nM and the GI50 (KM12) was under 10 nM. For the same compound, the GI50 [17] was under 10 nM, the GI50 [18] was 19.2 nM and the GI50 (HCT-116) was under 10 nM. It also gave a GI50 (COLO 205) of under 10 nM, a GI50 (NCI-H460) of under 10 nM and a GI50 (NCI-H322M) of 18.3 nM. It also gave a GI50 (NCI-H226) of 17.9 nM, a GI50 (NCI-H23) of under 10 nM and a GI50 [19] of under 10 nM. For the same compound, the GI50 (HOP-62) was under 10 nM, the GI50 (SR) was under 10 nM and the GI50 (A549) was under 10 nM. It also gave a GI50 (RPMI-8226) of under 10 nM, a GI50 (K562) of under 10 nM and a GI50 [20] of under 10 nM. The GI50 (HL-60(TB)) was under 10 nM, the GI50 (CCRF-CEM) was under 10 nM and the GI50 (MDA-MB-468) was under 10 nM. It also gave a GI50 (T47D) of over 100 nM, a GI50 [21] of under 10 nM and a GI50 [22] of under 10 nM. For the same compound, the GI50 (MDA-MB-231) was under 10 nM, the GI50 (DU-145) was under 10 nM and the GI50 (MCF7) was under 10 nM. For the same compound, the GI50 [23] was under 10 nM, the GI50 (PC-3 [24]) was under 10 nM and the GI50 (TK-10) was over 100 nM. It also gave a GI50 [25] of under 10 nM, a GI50 (SN12C) of under 10 nM and a GI50 (ACHN) of under 10 nM. It also gave a GI50 (CAKI-1) of 37.8 nM, a GI50 (A498) of under 10 nM and a GI50 (SK-OV-3) of under 10 nM. For the same compound, the GI50 (786-0) was under 10 nM, the GI50 [26] was under 10 nM and the GI50 [27] was under 10 nM.
